Screening data from PubChem.
The list is not random: actives were taken first. Their share in the collection is about 6.5%.
PostGolgi yeast: growth inhibition of a yeast mutant, post-Golgi transport screen | post-Golgi transport phenotypic cell assay | inhibition, % at 10 µM | hit rate 0.9% among 98,000 | AID 739;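 note: yeast cells grown in 1536-well plates; yeast grown about 18 h at 30C before absorbance read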
Candida biofilm: kills Candida albicans biofilms | C. albicans biofilm + clotrimazole, Alamar Blue | inhibition, % at 6 µM | hit rate 0.14% among 85,000;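 active = inhibition above 20%; inactive = inhibition below 20%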;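 note: preformed 24 hr biofilms exposed to compound for 48 hr; 0% = biofilm without compound and 100% = blank killed by clotrimazole plus chlorhexidine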
Pyk2 oligo antag: blocks oligomerization of human Pyk2 in cells | Q14289 | Q293 cells, Pyk2 FERM NanoBiT luminescence; active compounds read low | z-score (the deposit names both 25 µM and 10 µM) | hit rate 0.83% among 99,000;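 active = Z-score of -3 or lower, scaled per plate to the spread of control and sample wells; inactive = z-score above -3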;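 note: negative z-score means lost luminescence so less FERM oligomerization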
Target sequence (Q14289 whole entry, looked up): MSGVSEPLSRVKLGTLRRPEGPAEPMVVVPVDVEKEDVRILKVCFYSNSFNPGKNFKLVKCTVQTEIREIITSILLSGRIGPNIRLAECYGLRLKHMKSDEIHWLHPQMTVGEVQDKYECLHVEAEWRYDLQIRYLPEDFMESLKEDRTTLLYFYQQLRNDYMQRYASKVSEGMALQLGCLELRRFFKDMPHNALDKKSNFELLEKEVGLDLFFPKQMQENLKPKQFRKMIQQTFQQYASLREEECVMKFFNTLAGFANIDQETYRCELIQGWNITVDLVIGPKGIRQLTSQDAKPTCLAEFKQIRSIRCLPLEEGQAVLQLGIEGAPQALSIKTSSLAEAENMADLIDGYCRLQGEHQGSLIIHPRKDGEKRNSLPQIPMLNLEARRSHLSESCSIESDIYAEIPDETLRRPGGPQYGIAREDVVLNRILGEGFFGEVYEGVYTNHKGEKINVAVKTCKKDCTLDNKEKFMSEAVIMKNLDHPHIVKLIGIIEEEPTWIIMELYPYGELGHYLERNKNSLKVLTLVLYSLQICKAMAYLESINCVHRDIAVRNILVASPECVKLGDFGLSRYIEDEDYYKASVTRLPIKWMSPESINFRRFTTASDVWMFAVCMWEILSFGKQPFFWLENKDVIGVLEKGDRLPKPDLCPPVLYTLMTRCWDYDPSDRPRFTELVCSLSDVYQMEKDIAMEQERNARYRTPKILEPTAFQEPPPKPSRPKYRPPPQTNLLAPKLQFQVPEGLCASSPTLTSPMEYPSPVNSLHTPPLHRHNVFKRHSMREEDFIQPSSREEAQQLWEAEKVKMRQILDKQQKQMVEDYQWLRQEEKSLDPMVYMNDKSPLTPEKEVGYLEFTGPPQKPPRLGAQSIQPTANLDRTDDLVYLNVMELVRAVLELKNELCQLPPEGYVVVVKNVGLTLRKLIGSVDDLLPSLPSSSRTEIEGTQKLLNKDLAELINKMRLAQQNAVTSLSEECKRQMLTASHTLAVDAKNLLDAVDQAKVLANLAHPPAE
Ecoli WT expand: E. coli BW25113 growth inhibition, expanded screen; OD600 absorbance; growth inhibition, % at 100 µM; hit rate 0.15% among 98,000; AID 710;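 active = growth inhibition above about 50% at one test dose, limit read from the data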;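 note: growth measured after 20 h incubation at 37 °C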
tolC growth inh: growth inhibitors of E. coli BW25113 tolC mutant | OD615 | growth inhibition, % at 10 µM (by protocol) | hit rate 2.2% among 65,000 | AID 573;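 active = growth inhibition at or above a cutoff equal to the mean over every tested compound plus 3 SD, cut at about 60% in these data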;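 note: growth measured after 20 h incubation at 37 °C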
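Assay system: tolC-deleted E. coli BW25113. Medium: kanamycin-containing LB broth (50 µg/mL). Dosing: 10 µM final, single dose. Timing: bacterial growth with compound for 20 h at 37 °C. Detection: A615 absorbance measurement. Read-out basis: growth inhibition in percent.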
PostGolgi ctrl: yeast control strain growth, post-Golgi counter-screen; efflux-deficient yeast background strain, growth absorbance A615, 16 h; inhibition, % at 10 µM; hit rate 5% among 98,000; AID 738
Active calls of the source: *; · = no result given. Cut-off read from the data, not from the text of the source, unless noted: active = inhibition above about 30%; inactive = the rest.

SMILES	PostGolgi yeast	Candida biofilm	Pyk2 oligo antag	Ecoli WT expand	tolC growth inh	PostGolgi ctrl
CNC(=S)N(Cc1ccc(OC)cc1)C1CC(=O)N(c2ccc(Cl)cc2)C1=O (stereo not drawn)	16	·	-0.7	2	·	3
COc1ccccc1NC(=O)CN1C(=O)NC(CC(C)C)C1=O (stereo not drawn)	4	4	3.3	-1	-10	48*
NC(=O)NCC12CC3CC(CC(C3)C1)C2	-4	4	0.98	-7	-20	3
CC(C)n1cc(/C=C(\C#N)S(=O)(=O)c2ccccc2)c2ccccc21	0	7	-2.4	-27	21	36*
Cc1cccc(NC(=O)CSc2nnc(-c3cc(C)n(-c4ccccc4)c3C)o2)c1C	-11	7	0.21	-26	63*	15
CCOC(=O)c1c(CN2CCCCC2C)oc2ccc(OC)cc12 (stereo not drawn)	30*	4	-0.7	10	·	-1
CN(C)S(=O)(=O)c1ccc(NC(=O)COC(=O)c2ccccn2)cc1	-19	1	0.28	5	·	2
CCOC(=O)/C(=C\c1ccccc1)C(=O)c1cc(C(C)=O)c(Nc2ccccc2)s1	19	8	-3*	-21	·	60*
Cc1cc(Cl)c(OCCCNCc2ccccc2)c(Br)c1	-2	·	0.32	57*	·	8
Cc1ccc(-n2c(=O)[nH]cc(C(=O)Nc3ccc4c(c3)OCCO4)c2=O)cc1	-10	6	-3.1*	-25	0	0
Cc1noc(C)c1COC(=O)c1cc(=O)[nH]c2ccccc12	-3	6	-0.32	5	6	29
CC(C)(C)C(=O)O/N=C1/C(=O)N(c2ccccc2)c2ccccc21	15	·	-0.18	-6	·	40*
COc1c(Cl)cc(C(=O)Nc2ccccc2C(=O)O)cc1Cl	9	·	-3.1*	-10	·	2
CC12CC(c3ccccc3O1)C(C(=O)NCc1ccccc1)C(=O)N2 (stereo not drawn)	35*	10	-0.38	3	-8	10
COC(=O)C1C2CCC(C2)C1C(=O)OCC(=O)c1ccccc1 (stereo not drawn)	-9	·	0.44	-10	·	11
O=C(CSc1cn(CCNC(=O)c2cccs2)c2ccccc12)NC1CCCCC1	-2	6	·	-5	·	12
COc1cccc(C2C3=C(N=C4SCC(=O)N42)c2ccccc2CC3)c1OC (stereo not drawn)	23	·	-1.2	-5	43	40*
CC(C#N)Sc1nc2ccccc2c(=O)n1-c1ccccc1 (stereo not drawn)	0	6	-0.9	-7	18	3
CCOC(=O)C1=C(NC(=O)c2ccc(Br)o2)Nc2ccccc2N=C1	5	9	-0.34	-7	-19	18
CCOc1ccccc1NC1c2ccccc2C(=O)N1c1ccc(C)cn1 (stereo not drawn)	-14	6	·	-4	13	33*
N#Cc1nc(COc2ccccc2)oc1N1CCCCC1	5	6	·	-2	12	3
Cc1[nH]c2ccccc2c1C1(O)C(=O)N(Cc2ccc3c(c2)OCO3)c2ccccc21 (stereo not drawn)	5	8	-0.62	1	47	31*
CCOc1ccc(NC(=O)Nc2cc(C)ccc2F)cc1	-6	4	-1	-5	·	7
O=C(NCCCCCCNC(=O)OC1CCS(=O)(=O)C1)OC1CCS(=O)(=O)C1 (stereo not drawn)	-1	·	0.19	0	·	10
CC1(C)Cc2c(c(N3CCOCC3)nc3sc4c(NCc5ccco5)nnnc4c23)CS1	11	24*	0.3	-7	8	17
CCOc1ccc(NC(=O)c2cc3cc4ccc(OC)cc4nc3o2)cc1	-7	58*	0.53	-3	·	2
CCOC(=O)N1CCN(C(=O)CSCC(=O)Nc2nc(-c3cccs3)cs2)CC1	·	10	-0.72	·	-4	·
Cc1cccc2sc(NC(=O)CSc3nc4ccccc4o3)nc12	5	52*	0.27	-8	·	9
CCN(CC)C(=O)C(Sc1ccccc1)c1ccccc1 (stereo not drawn)	17	-2	-0.38	10	·	-5
CCn1cc(-c2cc(C(F)(F)F)n3nc(C(=O)O)cc3n2)c(C)n1	-4	0	-0.12	0	-5	13
